In the library only some 2% were active in any assay of this set; here they are far more common.
PG9 Ab binder – binds the HIV-1 gp120 antibody PG9. TR-FRET gp120-PG9 antibody binding. inhibition, % at 6.7 µM. 0.43% of 360,000 active. AID 624416; in the data active means inhibition above about 8.5%
Neddylation inh – cullin neddylation inhibition; calls only at 25 µM; 0.58% of 360,000 active; AID 651699; TR-FRET cullin neddylation, biochemical; in the data active means inhibition above about 36%
NR1D1 modulator – modulates human Rev-erb alpha binding to DNA; 0.79% of 370,000 active; activity, % at 10 µM; Rev-erbα–FITC-DNA binding, fluorescence polarization, 90 min;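 active means activity above about 14%, limit read from the data; passing the limit was not always enough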;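 further: 0% = DMSO wells with 35 nM protein and 100% = DMSO wells with 750 nM protein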
NR2E3 ag-1 – human photoreceptor-specific nuclear receptor agonism; 0.35% of 360,000 active; CHO-S Gal4-NCOR/VP16-NR2E3 two-hybrid, luciferase; inhibition of corepressor binding, % at 3.98 µM; Q9Y5X4;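 active means inhibition above the mean of all tested compounds plus 3 SD, cut at about 70% in these data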;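 further: 0% = DMSO with NR2E3 transfected cells and 100% = cells lacking NR2E3 construct; higher means lower luciferase signal from less NR2E3 corepressor binding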
Target sequence (Q9Y5X4 whole entry, looked up, the tested form may be a part): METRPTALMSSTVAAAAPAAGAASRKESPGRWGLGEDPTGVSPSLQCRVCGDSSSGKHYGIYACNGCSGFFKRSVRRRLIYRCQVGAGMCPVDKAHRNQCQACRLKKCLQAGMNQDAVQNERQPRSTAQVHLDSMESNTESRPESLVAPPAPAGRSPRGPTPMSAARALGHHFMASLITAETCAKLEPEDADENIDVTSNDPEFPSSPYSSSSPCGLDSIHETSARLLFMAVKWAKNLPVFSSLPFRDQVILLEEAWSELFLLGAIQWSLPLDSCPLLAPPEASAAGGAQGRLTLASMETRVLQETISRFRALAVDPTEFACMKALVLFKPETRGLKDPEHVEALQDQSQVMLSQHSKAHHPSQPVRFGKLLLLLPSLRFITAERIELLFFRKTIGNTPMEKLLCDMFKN
NR2E3 ag-2 – agonists of human nuclear receptor NR2E3; AID 2300; Q9Y5X4; inhibition of corepressor binding, % at 4.78 µM; GST-NR2E3/biotin-RetCOR TR-FRET, 1536-well; 0.12% of 320,000 active;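 active means percent inhibition above the cutoff of mean plus 3 SD of all tested compounds, set per screening campaign, cut at about 20% in these data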;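 further: 0% = DMSO wells and 100% = biotin wells as full block of FRET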
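System: GST-tagged NR2E3 plus biotinylated RetCOR corepressor; Buffer or medium: pH 7.5 Tris-based buffer; Probe or stimulus: RetCOR corepressor, biotinylated, 7 nM; Doses: compound at 4.8 µM, single dose; Schedule: 5 h incubation at 4 °C; Technique: time-resolved FRET; Evaluation: percent inhibition of TR-FRET ratio; Replication: one well per compound, singlicate testing.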
PG9 bind confirm – confirmation of small molecules binding HIV-1 gp120 antibody PG9. inhibition, % at 6.7 µM. shares compounds with PG9 Ab binder. 90% of 1,500 active. TR-FRET PG9 antibody binding, biochemical; in the data active means inhibition above about 9%
PGV04 Ab binding – counter-screen for PG9 binders: binding control antibody PGV04; shares compounds with PG9 Ab binder; TR-FRET PGV04 antibody-gp120 binding, biochemical; inhibition, % at 6.7 µM; 95% of 1,500 active; in the data active means inhibition above about 9.5%
PG9 binder DR – PG9 antibody binding, dose response | TR-FRET PG9 antibody-gp120 binding inhibition | 95 tested, under 10 active | IC50, µM | AID 651848 | shares compounds with PG9 Ab binder; in the data active means IC50 below about 10 µM
PGV04 binding DR – counter-screen for PG9 binders: binding to control antibody PGV04 | shares compounds with PG9 Ab binder | TR-FRET binding to control antibody PGV04 | IC50, µM | 20% of 95 active | AID 651937
PG126 DR counter – PG126 binding, dose response counter-screen; 20% of 95 active; IC50, µM; TR-FRET binding to antibody PG126, counterscreen; shares compounds with PG9 Ab binder
Numbers without * were called inactive; i = inactive; x = no result shown. Unless noted, no stated cut-off is given here; in the data, active means IC50 below about 9 µM; inactive means the rest.

SMILES | PG9 Ab binder | Neddylation inh | NR1D1 modulator | NR2E3 ag-1 | NR2E3 ag-2 | PG9 bind confirm | PGV04 Ab binding | others
O=C(C[C@H]1CC[C@H]2[C@@H](COC[C@@H](O)CN2S(=O)(=O)c2ccc(F)cc2)O1)N[C@@H]1CCN(Cc2ccccc2)C1 | 1 | i | 4 | x | x | x | x
Cc1cc2n(n1)C(c1cn(-c3ccccc3)nc1C)Nc1c(C)cccc1-2 (centres undefined) | 15* | i | 10 | -5 | 3 | 15* | 22*
CCOC(=O)/C(C#N)=C/c1ccc(OCC(=O)Nc2cc(C)ccc2C)c(OC)c1 | 2 | i | -1 | -2 | -1 | x | x
CC(C)OC(=O)/C(=C\c1cccnc1)NC(=O)c1ccccc1 | 0 | i | -4 | -6 | 3 | x | x
Cc1ccc2nc(SCC(=O)NCc3ccco3)c(C#N)cc2c1 | 13* | i | -3 | -79 | 11 | 11* | 18*
COC(=O)c1cc(-c2ccc(Br)cc2)c2c(=O)[nH]c(=O)n(C)c2n1 | 20* | i | 9 | 7 | 3 | 29* | 16* | PG9 binder DR=>67;PGV04 binding DR=i;PG126 DR counter=i
Cc1ccc(-n2c(SCC(=O)Nc3ccccc3-c3ccccc3)nnc2-c2ccccn2)cc1 | x | x | 8 | x | x | x | x
COc1ccc(C2OCCNC3C2C(=O)N(Cc2ccc(OC)cc2OC)C3Cc2ccccc2)cc1 (centres undefined) | x | x | -6 | x | x | x | x
CC[C@]12c3[nH]c4ccccc4c3CCN1C(=O)C(CC(=O)NCCCn1ccnc1)C[C@@H]2C(=O)N1CCN(C(=O)c2ccco2)CC1 (some centres undefined) | 0 | i | -4 | -18 | x | x | x
COc1ccccc1CCNC(=O)c1cc(-c2ccccn2)nc2ccccc12 | 27* | i | 12 | -8 | x | 22* | 32*
COc1ccc(OC)c(NC(=O)c2ccccc2SC)c1 | 0 | i | 8 | -1 | 1 | x | x
O=C(CSc1nc2ccccc2c(=O)[nH]1)Nc1ccc([N+](=O)[O-])cc1 | 1 | i | 1 | 1 | x | x | x
COC(=O)c1ccc2ccn(CC(=O)NC3CCCCC3)c2c1 | 16* | i | 8 | -19 | 1 | 20* | 32*
O=C(N[C@H](Cc1ccccc1)C(=O)NCC1CCCCC1)[C@H]1O[C@@H](n2ccc(=O)[nH]c2=O)[C@H](O)[C@@H]1O | 0 | x | -1 | x | x | x | x
O=C1c2[nH]nc(-c3ccccc3O)c2C(c2cccc(Cl)c2)N1CC1CCCO1 (centres undefined) | 8.6* | i | 0 | 26 | 2 | 25* | 19* | PG9 binder DR=>67;PGV04 binding DR=>67;PG126 DR counter=>67
COc1ccc2[nH]c(=O)c(COC(=O)c3cccs3)cc2c1 | 33* | i | 3 | -18 | -2 | 16* | 26*
Oc1c(Cl)cc(Cl)cc1Sc1cc(Cl)cc(Cl)c1O | x | x | 0 | x | 3 | x | x
Cc1ccc(NC(=O)CCn2cnc3ccccc3c2=O)cc1Cl | 13* | i | 9 | 4 | 0 | 18* | 23*
O=C(Nc1ccc(F)cc1)C1CCCN(S(=O)(=O)c2ccc3[nH]c(=O)ccc3c2)C1 (centres undefined) | 11* | i | -5 | -13 | 5 | 19* | 29*
O=C(CSc1nnc2ccccn12)Nc1cccc(-c2nc3ccccc3s2)c1 | 8.9* | i | 20 | -128 | 1 | 13* | 25*
Cc1nc2sccn2c(=O)c1S(=O)(=O)Nc1cccc(Cl)c1C | 9.8* | i | 2 | -13 | -2 | 16* | 16*
CCOC(=O)c1sc(Nc2nc(C)cc(C)n2)nc1C | 0 | i | 1 | 14 | 3 | x | x
CCc1cc2c(SCC(=O)NC(=O)c3cccn3C)ncnc2s1 | 21* | i | 4 | -16 | 6 | 18* | 34*
CCOC(=O)N(C)C[C@@H]1OCc2cnnn2CCCC(=O)N([C@H](C)CO)C[C@@H]1C | 1 | i | -6 | 4 | x | x | x
CCCC(=O)Nc1c2c(nc3ccccc13)N(c1ccccc1)CC2 | x | i | x | -16 | -1 | x | x
SMILES | PG9 Ab binder | Neddylation inh | NR1D1 modulator | NR2E3 ag-1 | NR2E3 ag-2 | PG9 bind confirm | PGV04 Ab binding | others
c1ccc2c(c1)[nH]c1c(N3CCSCC3)ncnc12 | 0 | i | -2 | 22 | 1 | x | x
CSc1nc(-c2cccs2)c(C#N)c(=O)[nH]1 | 49* | i | -9 | -19 | 17 | 55* | 68*
COC(=O)CSc1nc2ccc(C)cc2cc1C#N | -1 | i | 0 | -123 | -3 | x | x
CCc1cc2c(=O)nc3n(c2s1)Cc1ccccc1/C3=C(/O)c1ccccc1Cl | -1 | x | 3 | 48 | 4 | x | x
COc1ccc(C(C(=O)N(C)C2CCCC2)N(Cc2ccc(F)cc2)C(=O)c2sccc2Cl)cc1OC (centres undefined) | x | x | -7 | x | x | x | x
CCCCCC[C@@H](CN(CCCC)S(C)(=O)=O)c1ccccc1 | x | x | -5 | x | x | x | x
CSc1cc(-c2ccc(Cl)cc2)c(C(=O)NC(C)C)s1 | 18* | i | 4 | -7 | -4 | 9 | 13*
O=P(O)(O)C(O)(Cc1cnc2ccccn12)P(=O)(O)O | x | x | 2 | x | x | x | x
COc1cccc(C(=O)N=c2sc3cc(S(C)(=O)=O)ccc3n2C)c1 | 39* | i | 7 | -67 | -56 | 46* | 60*
CC[n+]1ccccc1/C=C/c1ccc(N(C)C)cc1 | -16 | i | 16 | -7 | x | x | x
Cc1ccc(C)c(NC(=O)C2CCCN(S(=O)(=O)c3ccc4[nH]c(=O)ccc4c3)C2)c1 (centres undefined) | 16* | i | 10 | -1 | 0 | 13* | 21*
O=C(O)C1CCC(Cn2c(SCc3cc(=O)n4cc(Br)ccc4n3)nc3ccsc3c2=O)CC1 (centres undefined) | 22* | i | 8 | 2 | 6 | 30* | 50*
CCCC[n+]1ccn(-c2nc3ccccc3nc2[N-]S(=O)(=O)c2ccc(Cl)cc2)c1 | 17* | i | 20 | 5 | 1 | 28* | 34*
NC(=O)C(c1ccccc1)(c1ccccc1)[C@H]1CCN(CCc2ccc3c(c2)CCO3)C1 | x | x | 8 | x | x | x | x

From PubChem BioAssay
